The sample as a whole holds a higher share of hits than the screen did.
Diaphorase act: counter-screen for diaphorase-based assays: diaphorase activators and chemical reducers. Diaphorase/resazurin coupled assay, resorufin fluorescence, 16 min; hits give high values; 1 = vehicle wells, 0 = NADH-free wells. activation factor at 20 µM. 190,000 compounds, 0.005% hits;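 active = diaphorase activity raised at least twofold by the compound at 20 µM; inactive = activation factor below 2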
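Test system: Clostridium kluyveri diaphorase, purified enzyme; input: enzyme 0.07 U/mL final; buffer or medium: 50 mM HEPES pH 7.4 with 4.542 mM MgCl2, 0.005% Tween 20; also added: 0.114 mM NADH and 0.1 mM resazurin, final amounts; schedule: 16 min enzyme reaction, ambient temperature; technique: fluorescence of resorufin, 544 nm excitation, 590 nm emission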
Diaph inh CS: diaphorase inhibition or chemical oxidation counter-screen | 190,000 compounds, 0.69% hits | inhibition, % at 20 µM | diaphorase resazurin-to-resorufin fluorescence, NADH, 16 min; bacterial (C. kluyveri) enzyme, not human;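 active = primary screen inhibition at 20 µM above a set limit, cut at about 50% in these data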
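Test system: bacterial diaphorase enzyme (C. kluyveri); Quantity: 0.14 U/mL diaphorase, enzyme working solution; Times: reaction incubation of 16 min at room temperature; Measured by: fluorescence of resorufin formed from resazurin, Ex 544/Em 590 nm; Benchmarks: positive control minus NADH, DMSO neutral control.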
Redox H2O2 prof: compounds producing H2O2 with reducing agent – biochemical, NIH compound library profiling, artefact control for MLSCN library redox annotation, primary screen | DTT-dependent redox cycling H2O2, phenol red/HRP absorbance; 100% = 100 µM peroxide control, 0% = buffer | activation, % at 10 µM | 200,000 compounds, 0.03% hits;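 active = activation of at least 50% relative to the plate's high and low controls in the primary single-dose screen; inactive = activation below 50%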;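 also: compound incubated with DTT at 0.8 mM final as the reducing agent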
Lmaj promast: inhibitors of Leishmania major promastigote growth. Leishmania major promastigotes, resazurin fluorescence viability. AID 1063. 200,000 compounds, 9% hits. inhibition, % at 10 µM;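 also: promastigotes grown with compound for 44 hours at 28 °C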
G6PDH CS: L. mesenteroides G6PDH inhibition counter-screen. Purified L. mesenteroides G6PDH, diaphorase/resazurin coupled fluorescence, 45 min. inhibition, % at 5 µM. 200,000 compounds, 0.12% hits
PfG6PD inh: PfG6PD (Plasmodium falciparum) enzyme inhibition; 350,000 compounds, 0.78% hits; PfGluPho enzyme, NADPH resazurin-diaphorase fluorescence; inhibition, % at 20 µM; AID 504690;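 active = inhibition reaching at least a set limit at 20 µM in the primary screen, cut at about 59% in these data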
Numbers stand for hits; 0 = inactive; - = not tested or not shown. Rule as the data show it, unless noted: active = inhibition above about 50%; inactive = the rest.

SMILES	Diaphorase act	Diaph inh CS	Redox H2O2 prof	Lmaj promast	G6PDH CS	PfG6PD inh
CCN(CC)S(=O)(=O)c1ccc(C(=O)Nc2ccc(Cc3ccncc3)cc2)cc1	0	0	0	99	0	0
CC[N+]1(C)CCC(O)(/C=C/c2ccccc2)C(C(=O)/C=C/c2ccccc2)C1 (stereo not given)	-	-	-	-	-	0
Cc1cc(Cl)ccc1OCCn1cncn1	0	0	0	0	0	0
Cc1ccc(S(=O)(=O)NC(=O)Nc2ccc(OC(F)F)cc2)cc1	-	-	-	-	-	0
Cn1cc(CN2CCCC(C(=O)c3cc(F)ccc3F)C2)c2ccccc21 (stereo not given)	0	0	0	88	0	0
COc1cccc(/C=C2\C(=O)N(c3cccc(C)c3)C(=O)c3ccccc32)c1	0	0	0	73.1	0	0
CC1=CN2C(=N)/C(=C/c3cn(CCCOc4ccccc4C)c4ccccc34)C(=O)N=C2S1	0	0	0	0	0	0
O=C(COC(=O)c1cc(S(=O)(=O)N2CCOCC2)ccc1O)Nc1ccc2c(c1)OCO2	-	-	-	-	-	0
c1ccc(OCCN2CCN(Cc3nc(-c4ccc5c(c4)OCO5)no3)CC2)cc1	0	0	0	68.2	0	0
CCOC(=O)c1ccc(NC(=O)CSc2ccc(-c3ccncc3)nn2)cc1	0	0	0	75	0	0
CCCn1c(N)c(C(=O)CSc2nnc(Cc3cccs3)n2C2CC2)c(=O)n(C)c1=O	-	-	-	-	-	0
c1ccc(-c2ccccc2OCCCN2CCCCC2)cc1	0	0	0	95.0	0	0
Cc1ccc(N(CCC(=O)Nc2nnc(C3CC3)s2)S(=O)(=O)c2ccccc2)cc1	0	0	0	53	0	-
CC(C)(C)c1ccc(NC(=S)NCCc2ccccn2)cc1	-	-	-	-	-	0
NC(=O)CSCc1cccc(Br)c1	0	0	0	0	0	0
Cc1c(CCO)sc[n+]1CC(=O)OCCC12CC3CC(CC(C3)C1)C2	0	0	0	0	0	0
Cc1cc(C)n2nc(C(=O)OCC(=O)Nc3ccc(C)c(S(=O)(=O)N(C)C)c3)nc2n1	-	-	-	-	-	0
CC(=O)c1c(C)[nH]c(C(=O)Nc2cccc(C(F)(F)F)c2)c1C	-	-	-	-	-	0
COc1ccc2cc3cc(C(=O)NC(C)C)oc3nc2c1	0	0	0	89	0	0
COc1cccc(CNC(=O)CSc2ccc(-c3ccncc3)nn2)c1	0	0	0	89	0	-
CC(Sc1nc(-c2ccc(F)cc2)cs1)C(=O)Nc1ccc(Cl)cn1 (stereo not given)	0	0	0	61	0	0
COCCN(C(=O)c1cccc(N2C(=O)CCC2=O)c1)c1nc(-c2ccc([N+](=O)[O-])cc2)cs1	-	-	-	-	-	0
CN(Cc1ccccc1)C(=O)COC(=O)C1=NNC(=O)CC1	0	0	-	52	0	0
CSc1nc2ccc(NS(=O)(=O)c3ccccc3F)cc2s1	0	0	0	59	0	0
Cc1cc(C(=O)CSc2n[nH]c(-c3ccccc3F)n2)c(C)n1Cc1cccs1	0	50.3	0	83.1	0	0
SMILES	Diaphorase act	Diaph inh CS	Redox H2O2 prof	Lmaj promast	G6PDH CS	PfG6PD inh
COc1ccc(C(=O)Nc2ccc(O)c3ccccc23)cc1	-	-	-	-	-	0
COc1ccc(/C=C\C(=O)c2c(O)ccc3c(C)cc(=O)oc23)cc1	0	0	0	99.8	0	0
Cc1ccccc1NC(=S)NC1(C)CCS(=O)(=O)C1 (stereo not given)	0	0	0	54	0	0
c1ccc(-c2ccc(OCCCn3cncn3)cc2)cc1	0	0	0	96.2	0	0
COc1ccccc1CN1CCN(Cc2nc(Cc3ccccc3)no2)CC1	0	0	0	0	0	0
O=C(Nc1ccc(Cl)c(S(=O)(=O)N2CCOCC2)c1)c1ccccc1-c1ccc(C(F)(F)F)cc1	0	0	0	99	0	0
Cc1ncc(C[n+]2csc(CCOC(=O)CC34CC5CC(CC(C5)C3)C4)c2C)c(N)n1	0	0	0	0	0	0
Cc1ccc([C@H]2C[C@@H](O)[C@H](n3cc(-c4ccc(F)cc4)nn3)CN2C(=O)c2cccs2)cc1	-	-	-	-	-	0
Cc1nc2cc(-c3cccc(F)c3)nn2c(C)c1CCC(=O)NC(C)c1ccc2c(c1)OCCO2 (stereo not given)	0	0	0	97	0	0
CCC(=O)NC(c1ccc([N+](=O)[O-])cc1)c1c(O)ccc2ccccc12 (stereo not given)	0	0	0	69	0	0
CCOC(=O)c1cc(CC)sc1NC(=O)CN1C(=O)C(=O)N(CC(C)C)C1=O	-	-	-	-	-	0
Cc1cc(C)n2ncc(C(=O)NCc3ccccc3)c2n1	0	0	0	55	0	0
Cc1ccc(C)c(NC(=O)CN(C)C(=O)c2ccccc2OCc2ccccc2Cl)c1	-	-	-	-	-	0
Cc1ccc(-c2[nH]nc(N)c2N=Nc2cccc(Cl)c2C)cc1	0	0	0	0	0	0
CCOc1ccccc1-c1nc(-c2cc3ccc(C)cc3[nH]c2=O)no1	0	0	0	69	0	0
CN1CCN(C2=Cc3ccc(Cl)cc3Sc3ccc(F)cc32)CC1	0	0	0	95	0	0
CN1CSC2=C(C#N)C(c3cccc(OCc4ccccc4)c3)CC(=O)N2C1 (stereo not given)	0	0	0	0	0	91.5
CN(C)CCNC(=O)COc1ccc(Cl)cc1Cl	0	0	0	0	0	0
COc1cccc(C(=O)NC(=S)N2CCN(c3ccc(C(F)(F)F)cc3[N+](=O)[O-])CC2)c1	0	0	0	51	0	0
CC(=O)c1ccc(NC(=S)NCCc2ccccn2)cc1	0	0	-	71	0	0
CCOC(=O)/C(=C\c1ccc(OC(F)F)cc1)C1=Nn2c(nnc2-c2ccc(Cl)cc2)SC1	0	0	0	100.4	0	0
O=C(CCc1nc2ccccc2c(=O)[nH]1)OCc1ccc(-c2ccccc2)cc1	0	0	0	93.3	0	0
CCCOc1cc(C)c(S(=O)(=O)NC2CC(C)(C)NC(C)(C)C2)cc1C	0	0	0	97	0	0
O=C(NCc1nc2ccccc2[nH]1)C1=C[C@@H](c2csc3ccccc23)C[C@@H](OCc2ccc(CO)cc2)O1	0	0	0	95	0	0
CC1CCCN(C(=O)COC(=O)Cc2ccc(Cl)cc2)C1 (stereo not given)	-	-	-	-	-	0
SMILES	Diaphorase act	Diaph inh CS	Redox H2O2 prof	Lmaj promast	G6PDH CS	PfG6PD inh
COc1ccc(OC)c(S(=O)(=O)N2CCCC2C(=O)NC(C)c2ccccc2)c1 (stereo not given)	-	-	-	-	-	0
CCN(CC)S(=O)(=O)c1ccc(N=NC2=C(O)CCCC2=O)cc1	0	0	0	0	0	0
COCCN(CC(=O)NC1CCCCC1)C(=O)CSc1nc2ccccc2o1	0	0	0	0	0	0
CCOC(=O)CC1=NN(c2ccccc2)C(=O)/C1=C\c1ccc(N(C)C)cc1	0	0	0	96	0	0
CCc1ccc(NC(=S)N2CCCC2)cc1	-	-	-	-	-	0
O=C(CCC(=O)Nc1ccccc1)N/N=C/c1cccnc1	-	-	-	-	-	0
